Assay results as given in ChEMBL document CHEMBL1165965, “Synthesis and structure-activity relationships of 1,2,3,4-tetrahydropyrido[2,3-b]pyrazines as potent and selective inhibitors of the anaplastic lymphoma kinase” (Bioorg Med Chem, 2010).

Tests used:
[1] = molecular target: Serine/threonine-protein kinase pim-3 (Homo sapiens) (UniProt Q86V86); assay: Inhibition of PIM3 at 1 uM
[2] = molecular target: Mitogen-activated protein kinase 9 (Homo sapiens) (UniProt P45984); assay: Inhibition of JNK2 at 1 uM
In short: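 Single-concentration screen on the Ambit KINOMEscan platform, run against a panel of 250–400 kinases. Per-kinase inhibition was also summarized as S(90), the fraction of kinases inhibited by more than 90%.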

[3] = molecular target: Cyclin-dependent kinase 3 (Homo sapiens) (UniProt Q00526); assay: Inhibition of CDK3 at 1 uM
[4] = molecular target: T1, Protein kinase C epsilon type (Homo sapiens) (UniProt Q02156); assay: Inhibition of PRKCE at 1 uM
T1 sequence (whole entry): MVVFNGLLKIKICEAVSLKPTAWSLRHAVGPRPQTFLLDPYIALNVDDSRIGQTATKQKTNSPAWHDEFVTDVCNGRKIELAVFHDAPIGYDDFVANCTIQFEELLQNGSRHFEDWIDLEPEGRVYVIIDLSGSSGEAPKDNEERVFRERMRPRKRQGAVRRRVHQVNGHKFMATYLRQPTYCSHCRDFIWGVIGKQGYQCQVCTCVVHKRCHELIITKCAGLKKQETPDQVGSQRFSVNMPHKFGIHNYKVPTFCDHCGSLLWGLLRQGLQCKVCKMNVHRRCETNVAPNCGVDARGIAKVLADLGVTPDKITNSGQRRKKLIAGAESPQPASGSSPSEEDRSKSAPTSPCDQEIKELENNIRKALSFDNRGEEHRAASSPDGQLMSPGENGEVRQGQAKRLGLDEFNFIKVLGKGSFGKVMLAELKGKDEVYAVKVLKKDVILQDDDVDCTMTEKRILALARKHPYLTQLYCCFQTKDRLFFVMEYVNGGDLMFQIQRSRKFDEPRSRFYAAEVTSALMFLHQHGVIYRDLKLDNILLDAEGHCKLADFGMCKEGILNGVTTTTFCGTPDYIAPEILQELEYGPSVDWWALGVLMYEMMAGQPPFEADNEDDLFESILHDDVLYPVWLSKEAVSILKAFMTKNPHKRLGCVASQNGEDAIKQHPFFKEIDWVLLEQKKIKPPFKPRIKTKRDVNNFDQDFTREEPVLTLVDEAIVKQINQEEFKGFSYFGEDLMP

[5] = molecular target: Serine/threonine-protein kinase SIK2 (Homo sapiens) (UniProt Q9H0K1); assay: Inhibition of SIK2 at 1 uM
[6] = molecular target: Interleukin-1 receptor-associated kinase 1 (Homo sapiens) (UniProt P51617); assay: Inhibition of IRAK1 at 1 uM
[7] = molecular target: T2, Mitogen-activated protein kinase kinase kinase 19 (Homo sapiens) (UniProt Q56UN5); assay: Inhibition of YSK4 at 1 uM
T2 sequence (whole entry): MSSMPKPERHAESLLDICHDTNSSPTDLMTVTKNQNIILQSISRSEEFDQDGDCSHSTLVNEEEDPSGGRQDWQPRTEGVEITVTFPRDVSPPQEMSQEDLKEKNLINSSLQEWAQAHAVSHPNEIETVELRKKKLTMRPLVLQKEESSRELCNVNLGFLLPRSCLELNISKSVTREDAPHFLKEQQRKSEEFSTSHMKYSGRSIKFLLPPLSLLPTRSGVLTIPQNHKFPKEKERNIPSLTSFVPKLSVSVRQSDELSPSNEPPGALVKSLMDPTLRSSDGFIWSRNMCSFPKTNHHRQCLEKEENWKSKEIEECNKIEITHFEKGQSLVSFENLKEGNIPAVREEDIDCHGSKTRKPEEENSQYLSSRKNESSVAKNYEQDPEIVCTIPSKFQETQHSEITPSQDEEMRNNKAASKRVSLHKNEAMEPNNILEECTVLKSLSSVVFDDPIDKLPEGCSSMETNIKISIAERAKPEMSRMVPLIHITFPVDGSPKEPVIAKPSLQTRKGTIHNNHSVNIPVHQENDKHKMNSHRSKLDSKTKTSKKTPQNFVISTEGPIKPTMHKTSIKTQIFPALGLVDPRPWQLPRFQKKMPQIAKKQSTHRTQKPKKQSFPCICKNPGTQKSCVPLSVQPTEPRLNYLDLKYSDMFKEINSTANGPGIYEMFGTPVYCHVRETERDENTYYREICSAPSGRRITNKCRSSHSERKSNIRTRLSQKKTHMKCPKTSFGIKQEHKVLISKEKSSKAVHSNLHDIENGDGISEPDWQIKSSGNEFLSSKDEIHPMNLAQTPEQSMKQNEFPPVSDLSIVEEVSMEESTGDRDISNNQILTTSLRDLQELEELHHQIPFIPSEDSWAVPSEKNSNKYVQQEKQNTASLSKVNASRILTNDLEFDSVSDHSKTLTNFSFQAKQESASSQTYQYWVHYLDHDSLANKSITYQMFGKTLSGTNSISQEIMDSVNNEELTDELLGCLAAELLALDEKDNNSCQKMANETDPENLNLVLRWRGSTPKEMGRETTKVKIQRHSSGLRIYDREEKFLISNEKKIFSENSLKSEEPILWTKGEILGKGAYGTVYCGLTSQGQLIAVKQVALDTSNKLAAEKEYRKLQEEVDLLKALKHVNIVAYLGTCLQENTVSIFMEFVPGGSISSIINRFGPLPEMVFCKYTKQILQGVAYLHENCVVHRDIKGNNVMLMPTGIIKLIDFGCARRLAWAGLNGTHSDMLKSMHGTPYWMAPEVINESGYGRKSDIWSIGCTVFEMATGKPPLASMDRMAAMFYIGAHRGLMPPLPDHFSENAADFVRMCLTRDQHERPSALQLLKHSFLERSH

[8] = molecular target: Epidermal growth factor receptor (Homo sapiens) (UniProt P00533); assay: Inhibition of EGFR at 1 uM
In short: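 Single-concentration screen using Ambit Bioscience KINOMEscan technology across a panel of 250–400 kinases. Per-kinase inhibition from this screen was summarized as S(90), the fraction of kinases inhibited by more than 90%.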

Chain of Epidermal growth factor receptor (Homo sapiens) (P00533 whole entry): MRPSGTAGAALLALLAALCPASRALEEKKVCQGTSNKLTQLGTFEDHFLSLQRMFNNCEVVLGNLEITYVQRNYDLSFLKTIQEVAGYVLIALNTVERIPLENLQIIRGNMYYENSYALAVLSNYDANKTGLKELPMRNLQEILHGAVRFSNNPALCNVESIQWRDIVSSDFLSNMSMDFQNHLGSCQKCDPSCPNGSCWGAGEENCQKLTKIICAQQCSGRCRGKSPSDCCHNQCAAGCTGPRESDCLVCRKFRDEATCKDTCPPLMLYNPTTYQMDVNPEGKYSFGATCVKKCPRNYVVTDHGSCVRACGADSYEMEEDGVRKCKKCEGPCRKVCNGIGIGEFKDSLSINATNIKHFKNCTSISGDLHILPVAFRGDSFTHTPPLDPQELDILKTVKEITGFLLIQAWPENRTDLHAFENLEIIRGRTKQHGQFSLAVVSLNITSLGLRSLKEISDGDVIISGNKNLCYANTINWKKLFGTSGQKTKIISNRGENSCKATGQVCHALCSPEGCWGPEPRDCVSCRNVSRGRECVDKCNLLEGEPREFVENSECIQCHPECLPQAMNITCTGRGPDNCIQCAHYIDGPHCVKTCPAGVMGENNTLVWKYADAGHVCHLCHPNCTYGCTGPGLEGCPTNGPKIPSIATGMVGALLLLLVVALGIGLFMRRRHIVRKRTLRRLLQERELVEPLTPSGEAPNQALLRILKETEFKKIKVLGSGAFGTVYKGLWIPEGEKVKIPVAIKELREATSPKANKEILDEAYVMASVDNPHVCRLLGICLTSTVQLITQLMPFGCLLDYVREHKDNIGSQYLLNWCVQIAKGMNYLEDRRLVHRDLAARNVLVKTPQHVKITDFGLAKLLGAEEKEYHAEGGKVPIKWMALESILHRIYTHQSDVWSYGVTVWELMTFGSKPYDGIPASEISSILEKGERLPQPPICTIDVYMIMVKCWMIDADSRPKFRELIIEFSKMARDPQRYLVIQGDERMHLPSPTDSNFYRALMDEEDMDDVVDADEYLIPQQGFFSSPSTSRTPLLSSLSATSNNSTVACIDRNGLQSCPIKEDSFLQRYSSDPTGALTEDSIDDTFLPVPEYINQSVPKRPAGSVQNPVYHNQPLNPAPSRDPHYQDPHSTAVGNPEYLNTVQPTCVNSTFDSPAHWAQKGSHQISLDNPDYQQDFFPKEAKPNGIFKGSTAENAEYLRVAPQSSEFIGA
Chain of Mitogen-activated protein kinase 9 (Homo sapiens) (P45984 whole entry, looked up): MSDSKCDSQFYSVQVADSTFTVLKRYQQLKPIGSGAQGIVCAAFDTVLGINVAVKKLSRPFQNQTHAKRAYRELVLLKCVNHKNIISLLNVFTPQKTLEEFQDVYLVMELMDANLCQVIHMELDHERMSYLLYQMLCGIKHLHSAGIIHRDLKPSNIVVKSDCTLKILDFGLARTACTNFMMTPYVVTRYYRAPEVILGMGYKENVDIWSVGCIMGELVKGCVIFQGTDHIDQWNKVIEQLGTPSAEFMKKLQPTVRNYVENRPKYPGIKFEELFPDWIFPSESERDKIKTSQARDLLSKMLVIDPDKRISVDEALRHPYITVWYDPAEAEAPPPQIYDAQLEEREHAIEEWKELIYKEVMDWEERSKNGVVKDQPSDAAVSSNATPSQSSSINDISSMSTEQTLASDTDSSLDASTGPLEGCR
Chain of Interleukin-1 receptor-associated kinase 1 (Homo sapiens) (P51617 whole entry, looked up): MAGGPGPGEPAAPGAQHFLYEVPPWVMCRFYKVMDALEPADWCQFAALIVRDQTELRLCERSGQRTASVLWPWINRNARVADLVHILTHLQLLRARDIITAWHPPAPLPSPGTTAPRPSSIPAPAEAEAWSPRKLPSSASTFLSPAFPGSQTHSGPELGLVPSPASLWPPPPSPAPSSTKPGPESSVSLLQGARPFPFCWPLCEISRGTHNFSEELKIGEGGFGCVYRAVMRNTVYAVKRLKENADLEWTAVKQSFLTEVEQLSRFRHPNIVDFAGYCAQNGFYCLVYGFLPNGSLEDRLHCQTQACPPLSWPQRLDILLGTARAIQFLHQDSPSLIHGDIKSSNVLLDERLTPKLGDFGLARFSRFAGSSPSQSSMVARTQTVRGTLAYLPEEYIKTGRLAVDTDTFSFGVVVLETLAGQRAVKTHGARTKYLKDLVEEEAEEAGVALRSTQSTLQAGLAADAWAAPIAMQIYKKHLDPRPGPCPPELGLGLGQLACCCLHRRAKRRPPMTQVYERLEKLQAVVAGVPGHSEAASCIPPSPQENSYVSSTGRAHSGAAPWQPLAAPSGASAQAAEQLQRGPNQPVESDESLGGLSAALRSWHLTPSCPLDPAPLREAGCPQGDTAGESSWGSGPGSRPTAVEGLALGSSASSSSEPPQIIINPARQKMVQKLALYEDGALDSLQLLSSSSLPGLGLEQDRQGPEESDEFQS
Chain of Serine/threonine-protein kinase SIK2 (Homo sapiens) (Q9H0K1 whole entry, looked up): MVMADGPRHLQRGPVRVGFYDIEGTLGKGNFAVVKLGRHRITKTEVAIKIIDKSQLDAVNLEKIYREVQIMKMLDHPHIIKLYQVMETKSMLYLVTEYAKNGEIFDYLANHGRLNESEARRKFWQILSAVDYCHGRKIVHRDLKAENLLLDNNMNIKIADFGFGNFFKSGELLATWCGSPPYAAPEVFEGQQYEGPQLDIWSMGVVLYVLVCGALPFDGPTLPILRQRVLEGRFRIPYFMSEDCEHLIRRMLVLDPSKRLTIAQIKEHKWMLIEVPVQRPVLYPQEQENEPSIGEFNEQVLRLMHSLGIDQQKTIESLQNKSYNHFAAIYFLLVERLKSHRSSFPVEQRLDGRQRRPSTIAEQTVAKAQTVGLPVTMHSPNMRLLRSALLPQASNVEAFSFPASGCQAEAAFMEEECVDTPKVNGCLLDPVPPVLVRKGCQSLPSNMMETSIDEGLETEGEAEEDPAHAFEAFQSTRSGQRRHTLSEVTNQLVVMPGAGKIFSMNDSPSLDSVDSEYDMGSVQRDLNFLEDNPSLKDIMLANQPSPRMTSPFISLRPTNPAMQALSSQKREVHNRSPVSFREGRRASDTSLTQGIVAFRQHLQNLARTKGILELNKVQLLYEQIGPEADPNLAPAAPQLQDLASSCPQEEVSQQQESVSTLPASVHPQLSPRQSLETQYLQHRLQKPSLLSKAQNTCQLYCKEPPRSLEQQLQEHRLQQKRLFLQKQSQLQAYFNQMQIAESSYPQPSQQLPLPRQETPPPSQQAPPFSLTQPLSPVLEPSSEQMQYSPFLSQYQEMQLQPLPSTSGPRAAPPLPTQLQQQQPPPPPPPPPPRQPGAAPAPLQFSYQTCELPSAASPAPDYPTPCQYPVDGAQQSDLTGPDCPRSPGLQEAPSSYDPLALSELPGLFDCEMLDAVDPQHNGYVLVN
Chain of Cyclin-dependent kinase 3 (Homo sapiens) (Q00526 whole entry, looked up): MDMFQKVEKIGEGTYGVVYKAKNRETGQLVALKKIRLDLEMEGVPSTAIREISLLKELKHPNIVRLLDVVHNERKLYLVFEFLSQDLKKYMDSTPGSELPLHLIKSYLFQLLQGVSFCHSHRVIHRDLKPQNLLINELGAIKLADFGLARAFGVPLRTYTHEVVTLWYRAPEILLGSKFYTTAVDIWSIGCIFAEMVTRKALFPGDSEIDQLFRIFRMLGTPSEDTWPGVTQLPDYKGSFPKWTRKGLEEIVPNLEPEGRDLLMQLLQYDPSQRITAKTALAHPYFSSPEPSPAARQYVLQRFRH

Structure (SMILES) | inhibition [1] [%] | inhibition [2] [%] | inhibition [3] [%] | inhibition [4] [%] | inhibition [5] [%] | inhibition [6] [%] | inhibition [7] [%] | inhibition [8] [%]
CN1CCN(c2ccc(-c3cnc4c(c3)N(Cc3cc(Cl)ccc3Cl)CCN4)cn2)CC1 | < 50 | < 50 | < 50 | < 50 | < 50 | < 50 | < 50 | < 50
FC(F)(F)c1ccc(Cl)cc1CN1CCNc2ncc(-c3ccnc(N4CCNCC4)c3)cc21 | < 50 | < 50 | < 50 | < 50 | 75 | < 50 | < 50 | < 50
CC(=O)N1CCN(c2cc(-c3cnc4c(c3)N(Cc3cc(Cl)ccc3C(F)(F)F)CCN4)ccn2)CC1 | < 50 | < 50 | < 50 | < 50 | < 50 | < 50 | < 50 | < 50
O=C(O)c1ccc(-c2cnc3c(c2)N(Cc2cc(Cl)ccc2C(F)(F)F)CCN3)cc1 | 79.2 | < 50 |  |  |  |  |  | < 50
O=C(c1ccc(-c2cnc3c(c2)N(Cc2cc(Cl)ccc2C(F)(F)F)CCN3)cc1)N1CCC(N2CCCC2)CC1 | < 50 | < 50 |  |  | < 50 |  |  | < 50
CN1CCN(c2ccc(-c3cnc4c(c3)N(Cc3c(F)ccc(F)c3Cl)CCN4)cn2)CC1 | < 50 | < 50 | < 50 | < 50 | < 50 | < 50 | < 50 | < 50

Other lines, results leading:

inhibition [1] [%] | inhibition [2] [%] | inhibition [3] [%] | inhibition [4] [%] | inhibition [5] [%] | inhibition [6] [%] | inhibition [7] [%] | inhibition [8] [%] | Structure (SMILES)
< 50 | < 50 | < 50 | < 50 | < 50 | < 50 | < 50 | < 50 | CN1CCN(c2ccc(-c3cnc4c(c3)N(Cc3cc(Cl)ccc3C(F)(F)F)CCN4)cn2)CC1
< 50 | < 50 |  |  | < 50 |  |  | < 50 | COC1CCN(C(=O)c2ccc(-c3cnc4c(c3)N(Cc3cc(Cl)ccc3C(F)(F)F)CCN4)cc2)CC1
< 50 | < 50 |  |  |  |  |  | < 50 | O=C(c1ccc(-c2cnc3c(c2)N(Cc2cc(Cl)ccc2C(F)(F)F)CCN3)cc1)N1CCCCC1
< 50 | < 50 | < 50 | < 50 | < 50 | < 50 | < 50 | < 50 | CN1CCN(c2ccc(-c3cnc4c(c3)N(Cc3cc(F)ccc3F)CCN4)cn2)CC1
